The target in data set [1] is Cyclin-dependent kinase 1/cyclin B1 (Homo sapiens, UniProt P06493). Put plainly: Inhibition of recombinant full length His-tagged human CDK1/CyclinB expressed in baculovirus expression system.
Data set [2] addresses Mitogen-activated protein kinase kinase kinase 1 (Homo sapiens) (UniProt Q13233). Put plainly: Binding affinity to wild-type human partial length MAP3K1 (L1202 to W1512 residues) expressed in mammalian expression system assessed as remaining unbound target protein level at 1000 nM by Kinomescan method relative to control.
The target in data set [3] is Serine/threonine-protein kinase PLK3 (Homo sapiens) (UniProt Q9H4B4). The data set is described as follows: Binding affinity to wild-type human partial length PLK3 (A42 to L334 residues) expressed in mammalian expression system assessed as remaining unbound target protein level at 1000 nM by Kinomescan method relative to control.
Data set [4] concerns Epidermal growth factor receptor (Homo sapiens), P00533 [G719C]. Put plainly: Binding affinity to human partial length EGFR G719C mutant (R669 to V1011 residues) expressed in bacterial expression system assessed as remaining unbound target protein level at 1000 nM by Kinomescan method relative to control. In short, it runs like this: (§1)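 KINOMEscan competition-binding profiling across the panel of 468 kinases and mutants, with inhibitor tested at 1 μM. Binding is expressed as percent of control, with DMSO as the reference control.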

Data set [5] has as its target Insulin receptor-related protein (Homo sapiens) (UniProt P14616). The data set is described as follows: Binding affinity to wild-type human partial length INSRR (R950 to E1278 residues) expressed in bacterial expression system assessed as remaining unbound target protein level at 1000 nM by Kinomescan method relative to control.
The target of data set [6] is Serine/threonine-protein kinase D3 (Homo sapiens) (UniProt O94806). The data set is described as follows: Binding affinity to wild-type human partial length PRKD3 (S543 to E863 residues) expressed in bacterial expression system assessed as remaining unbound target protein level at 1000 nM by Kinomescan method relative to control.
Data set [7] has as its target Cytoplasmic tyrosine-protein kinase BMX (Homo sapiens) (UniProt P51813). Put plainly: Binding affinity to wild-type human full length BMX (M1 to H675 residues) expressed in bacterial expression system assessed as remaining unbound target protein level at 1000 nM by Kinomescan method relative to control. In short, it runs like this:
(§2)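 Single-point competition binding screen across a panel of 468 kinases and mutants, with the inhibitor at 1 μM. Binding is read out as percent of a DMSO control, and targets below 1 percent control were classed as strong binders.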

The test system of data set [8] is OCI-AML-3. The data set is described as follows: Antiproliferative activity against human OCI-AML3 cells after 72 hrs by Celltiter-Glo assay. The settings on record: OCI-AML-3, 72 h. It counts as functional. In short, it runs like this: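 Cells seeded at 3000/well in 96-well plates, exposed to serially diluted compound for 72 h at 37 °C, 5% CO2. Viability read by CellTiter-Glo luminescence and normalized to DMSO control. GI50 derived from curve fit, mean of three independent measurements. Culture media: DMEM/10% FBS for adherent lines; IMDM for MV4-11 and MEC-1/2; RPMI 1640 for suspension lines and CHL.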

A short description of data set [9]: Oral bioavailability in mouse at 10 mg/kg by LC-MS/MS analysis. It is filed as ADME, organism-based. To be noted: in vivo.
Data set [10] addresses Serine/threonine-protein kinase DCLK1 (Homo sapiens) (UniProt O15075). Put plainly: Binding affinity to wild-type human partial length DCAMKL1 (L270 to A662 residues) expressed in mammalian expression system assessed as remaining unbound target protein level at 1000 nM by Kinomescan method relative to control.
Data set [11] addresses Dual serine/threonine and tyrosine protein kinase (Homo sapiens) (UniProt Q6XUX3). Put plainly: Binding affinity to wild-type human full length RIPK5 (M1 to T929 residues) expressed in mammalian expression system assessed as remaining unbound target protein level at 1000 nM by Kinomescan method relative to control. In short, it runs like this: (§3)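 KINOMEscan competition binding profile across a panel of 468 kinases and mutants, with the inhibitor tested at a single concentration of 1 μM. Binding is reported as percent of control, meaning signal relative to a DMSO control.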

The test system of data set [12] is Epidermal growth factor receptor (Homo sapiens), P00533 [UNDEFINED MUTATION]. The data set is described as follows: Binding affinity to human partial length EGFR L747-S752del/P753S mutant expressed in bacterial expression system assessed as remaining unbound target protein level at 1000 nM by Kinomescan method relative to control. In short, it runs like this: as §1

The test system of data set [13] is Hepatocyte growth factor receptor (Homo sapiens), P08581 [Y1235D]. The data set is described as follows: Binding affinity to human partial length MET Y1235D mutant (D1010 to S1367 residues) expressed in bacterial expression system assessed as remaining unbound target protein level at 1000 nM by Kinomescan method relative to control. In short, it runs like this: as §1

Data set [14] has as its target Phosphatidylinositol 5-phosphate 4-kinase type-2 beta (Homo sapiens) (UniProt P78356). The data set is described as follows: Binding affinity to wild-type human full length PIP5K2B (M1 to T416 residues) expressed in bacterial expression system assessed as remaining unbound target protein level at 1000 nM by Kinomescan method relative to control. In short, it runs like this:
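Profiled in a KINOMEscan binding panel with the inhibitor at a single concentration of 1 μM. Binding to each kinase was read out as percent of control, relative to a DMSO control. Strong binders were defined as those with a percent control value below 1.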

Data set [15] deals with cGMP-dependent protein kinase 1 (Homo sapiens) (UniProt Q13976). Put plainly: Binding affinity to wild-type human partial length PRKG1 (L339 to F686 residues) expressed in bacterial expression system assessed as remaining unbound target protein level at 1000 nM by Kinomescan method relative to control.
Data set [16] in a line: AUC (0 to t) in mouse at 3 mg/kg, iv by LC-MS/MS analysis. It counts as ADME, organism-based. The settings on record: in vivo. In short, it runs like this: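 Non-compartmental PK. Male SD rats 190-210 g, mice and beagle dogs acclimatized one week, fasted 12 h with water, split into iv and po groups (mice 48, rats 6, dogs 6). iv 3/3/2 mg/kg (mice/rats/dogs); po 10/20/10 mg/kg; vehicle DMSO in 5% glucose water. Blood at 2 or 5 to 720 min; plasma protein-precipitated with methanol, caffeine internal standard, LC-MS/MS.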

Data set [17] addresses Casein kinase I isoform epsilon (Homo sapiens) (UniProt P49674). The data set is described as follows: Binding affinity to wild-type human full length CSNK1E (M1 to K416 residues) expressed in bacterial expression system assessed as remaining unbound target protein level at 1000 nM by Kinomescan method relative to control. In short, it runs like this:
as §2

Data set [18] has as its target Mitogen-activated protein kinase kinase kinase kinase 1 (Homo sapiens) (UniProt Q92918). The data set is described as follows: Binding affinity to wild-type human full length HPK1 (M1 to R799 residues) expressed in bacterial expression system assessed as remaining unbound target protein level at 1000 nM by Kinomescan method relative to control. In short, it runs like this:
as §3

In data set [19] the target is Non-receptor tyrosine-protein kinase TYK2 (Homo sapiens) (UniProt P29597). The data set is described as follows: Binding affinity to wild-type human partial length TYK2 JH1 catalytic domain (V877 to C1187 residues) expressed in mammalian expression system assessed as remaining unbound target protein level at 1000 nM by Kinomescan method relative to control.
Data set [20] is filed under the species Homo sapiens. The data set is described as follows: Induction of apoptosis in human MEC1 cells assessed as decrease in MCL-1 level after 2 hrs by immunoblotting analysis. It is filed as functional, cell-based.

The values that follow come from ChEMBL document CHEMBL4261600 (Eur J Med Chem, 2018).

Chain of Serine/threonine-protein kinase PLK3 (Homo sapiens) (Q9H4B4 whole entry, looked up, the tested form may be a part): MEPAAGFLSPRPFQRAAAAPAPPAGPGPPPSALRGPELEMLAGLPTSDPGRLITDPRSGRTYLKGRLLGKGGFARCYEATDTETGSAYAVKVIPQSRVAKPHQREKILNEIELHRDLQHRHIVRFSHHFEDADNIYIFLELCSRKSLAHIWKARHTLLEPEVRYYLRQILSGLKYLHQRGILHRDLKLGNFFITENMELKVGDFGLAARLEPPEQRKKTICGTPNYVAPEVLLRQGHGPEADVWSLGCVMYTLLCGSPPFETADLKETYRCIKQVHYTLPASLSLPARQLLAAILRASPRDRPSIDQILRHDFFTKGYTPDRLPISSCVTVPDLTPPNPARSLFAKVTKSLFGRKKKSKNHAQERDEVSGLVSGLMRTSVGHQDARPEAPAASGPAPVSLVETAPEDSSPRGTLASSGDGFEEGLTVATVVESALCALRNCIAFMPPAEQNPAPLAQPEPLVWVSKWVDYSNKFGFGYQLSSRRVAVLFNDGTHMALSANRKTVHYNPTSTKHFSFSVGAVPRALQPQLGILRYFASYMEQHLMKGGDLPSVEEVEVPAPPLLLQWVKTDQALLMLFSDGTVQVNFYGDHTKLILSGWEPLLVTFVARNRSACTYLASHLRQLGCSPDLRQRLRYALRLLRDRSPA
Chain of Serine/threonine-protein kinase DCLK1 (Homo sapiens) (O15075 whole entry, the tested form may be a part): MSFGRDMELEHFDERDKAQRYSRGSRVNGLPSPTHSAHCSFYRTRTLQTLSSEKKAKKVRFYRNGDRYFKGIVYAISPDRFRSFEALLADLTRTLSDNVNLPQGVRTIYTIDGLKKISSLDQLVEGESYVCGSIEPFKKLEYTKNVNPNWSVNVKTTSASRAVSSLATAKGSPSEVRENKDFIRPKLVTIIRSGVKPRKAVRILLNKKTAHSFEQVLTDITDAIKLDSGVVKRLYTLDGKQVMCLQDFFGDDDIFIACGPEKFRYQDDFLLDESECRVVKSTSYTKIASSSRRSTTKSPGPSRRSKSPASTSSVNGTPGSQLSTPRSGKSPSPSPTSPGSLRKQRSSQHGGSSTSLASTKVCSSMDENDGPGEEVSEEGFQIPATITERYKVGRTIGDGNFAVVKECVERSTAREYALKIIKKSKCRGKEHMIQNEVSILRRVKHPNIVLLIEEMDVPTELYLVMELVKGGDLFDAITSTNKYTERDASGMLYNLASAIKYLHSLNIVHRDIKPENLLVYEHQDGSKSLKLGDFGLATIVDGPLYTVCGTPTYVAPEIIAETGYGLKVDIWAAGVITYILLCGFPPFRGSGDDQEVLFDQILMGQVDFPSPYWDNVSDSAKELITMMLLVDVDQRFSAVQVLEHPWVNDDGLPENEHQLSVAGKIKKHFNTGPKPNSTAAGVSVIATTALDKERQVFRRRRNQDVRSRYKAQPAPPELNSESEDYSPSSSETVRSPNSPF
Chain of Non-receptor tyrosine-protein kinase TYK2 (Homo sapiens) (P29597 whole entry, the tested form may be a part): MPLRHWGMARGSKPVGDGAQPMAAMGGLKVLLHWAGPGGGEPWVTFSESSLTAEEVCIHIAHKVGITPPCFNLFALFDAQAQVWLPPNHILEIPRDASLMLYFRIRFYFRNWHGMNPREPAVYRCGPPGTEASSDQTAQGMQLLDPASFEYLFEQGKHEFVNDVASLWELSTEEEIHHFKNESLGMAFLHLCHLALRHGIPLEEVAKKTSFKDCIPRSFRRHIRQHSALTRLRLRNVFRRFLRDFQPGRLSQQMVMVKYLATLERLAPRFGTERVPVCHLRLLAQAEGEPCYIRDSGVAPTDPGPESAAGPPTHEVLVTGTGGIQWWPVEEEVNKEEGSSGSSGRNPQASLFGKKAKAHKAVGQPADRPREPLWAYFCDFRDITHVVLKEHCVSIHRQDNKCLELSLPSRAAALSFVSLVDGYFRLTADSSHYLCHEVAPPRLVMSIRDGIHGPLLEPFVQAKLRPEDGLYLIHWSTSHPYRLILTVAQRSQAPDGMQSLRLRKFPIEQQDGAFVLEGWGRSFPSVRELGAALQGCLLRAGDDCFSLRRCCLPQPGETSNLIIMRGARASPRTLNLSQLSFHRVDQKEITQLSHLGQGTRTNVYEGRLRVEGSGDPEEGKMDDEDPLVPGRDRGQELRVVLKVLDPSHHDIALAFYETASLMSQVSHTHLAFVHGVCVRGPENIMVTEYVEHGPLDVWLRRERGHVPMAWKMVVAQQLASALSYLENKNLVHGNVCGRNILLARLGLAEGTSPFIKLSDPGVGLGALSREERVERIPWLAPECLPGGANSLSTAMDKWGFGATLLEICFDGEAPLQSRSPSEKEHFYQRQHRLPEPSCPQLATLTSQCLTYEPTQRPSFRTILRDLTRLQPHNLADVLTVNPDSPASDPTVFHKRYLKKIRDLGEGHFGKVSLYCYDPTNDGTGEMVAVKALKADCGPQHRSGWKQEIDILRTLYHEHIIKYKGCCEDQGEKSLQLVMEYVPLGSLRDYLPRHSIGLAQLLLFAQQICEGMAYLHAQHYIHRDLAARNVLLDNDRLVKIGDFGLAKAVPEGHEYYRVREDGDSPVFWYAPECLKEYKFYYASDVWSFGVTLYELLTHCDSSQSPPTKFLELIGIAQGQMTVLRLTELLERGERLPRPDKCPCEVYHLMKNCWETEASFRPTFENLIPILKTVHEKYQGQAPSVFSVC
Chain of Dual serine/threonine and tyrosine protein kinase (Homo sapiens) (Q6XUX3 whole entry, the tested form may be a part): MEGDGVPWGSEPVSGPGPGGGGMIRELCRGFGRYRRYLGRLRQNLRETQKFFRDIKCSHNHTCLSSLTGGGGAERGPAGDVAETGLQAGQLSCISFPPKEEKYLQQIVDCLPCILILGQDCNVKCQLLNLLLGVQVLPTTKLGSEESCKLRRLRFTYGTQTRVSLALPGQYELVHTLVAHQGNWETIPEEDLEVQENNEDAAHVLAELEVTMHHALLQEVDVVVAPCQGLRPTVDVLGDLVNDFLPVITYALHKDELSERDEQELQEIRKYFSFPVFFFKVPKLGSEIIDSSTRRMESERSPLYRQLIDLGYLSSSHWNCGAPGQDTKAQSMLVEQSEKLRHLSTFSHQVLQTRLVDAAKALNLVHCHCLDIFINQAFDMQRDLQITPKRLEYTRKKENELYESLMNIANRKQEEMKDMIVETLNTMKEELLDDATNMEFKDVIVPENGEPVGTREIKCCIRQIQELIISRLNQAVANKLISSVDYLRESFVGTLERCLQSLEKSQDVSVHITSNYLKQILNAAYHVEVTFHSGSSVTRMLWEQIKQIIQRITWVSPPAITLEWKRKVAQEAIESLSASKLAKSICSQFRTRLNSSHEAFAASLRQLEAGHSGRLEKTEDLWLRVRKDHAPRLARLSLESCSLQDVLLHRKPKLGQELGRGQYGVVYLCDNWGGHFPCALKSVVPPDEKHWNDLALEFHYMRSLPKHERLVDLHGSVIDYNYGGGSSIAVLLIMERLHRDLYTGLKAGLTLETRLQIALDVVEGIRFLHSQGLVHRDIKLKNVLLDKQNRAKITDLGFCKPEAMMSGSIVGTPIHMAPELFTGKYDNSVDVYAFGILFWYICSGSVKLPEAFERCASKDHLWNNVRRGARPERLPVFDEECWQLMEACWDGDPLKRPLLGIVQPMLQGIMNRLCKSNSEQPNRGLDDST
Chain of Insulin receptor-related protein (Homo sapiens) (P14616 27-742 limits assumed): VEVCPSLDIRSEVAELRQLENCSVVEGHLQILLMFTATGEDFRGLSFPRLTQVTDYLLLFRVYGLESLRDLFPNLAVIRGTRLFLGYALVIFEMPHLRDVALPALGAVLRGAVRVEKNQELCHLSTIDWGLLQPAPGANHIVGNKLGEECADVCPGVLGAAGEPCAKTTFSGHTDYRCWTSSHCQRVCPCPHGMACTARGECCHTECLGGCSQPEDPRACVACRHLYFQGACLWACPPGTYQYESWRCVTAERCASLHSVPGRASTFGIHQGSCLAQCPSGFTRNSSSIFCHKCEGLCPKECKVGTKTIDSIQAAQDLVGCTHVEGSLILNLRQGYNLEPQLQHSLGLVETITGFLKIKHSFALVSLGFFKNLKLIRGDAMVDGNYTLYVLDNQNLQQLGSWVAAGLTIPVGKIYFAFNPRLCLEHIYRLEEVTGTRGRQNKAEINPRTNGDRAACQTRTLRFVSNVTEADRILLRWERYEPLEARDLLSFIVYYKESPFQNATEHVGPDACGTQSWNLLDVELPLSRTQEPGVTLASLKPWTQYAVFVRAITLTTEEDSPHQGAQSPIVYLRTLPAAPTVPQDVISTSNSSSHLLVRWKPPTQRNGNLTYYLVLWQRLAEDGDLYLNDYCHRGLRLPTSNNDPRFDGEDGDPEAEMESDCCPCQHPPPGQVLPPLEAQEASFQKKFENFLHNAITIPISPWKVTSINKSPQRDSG
Chain of Insulin receptor-related protein (Homo sapiens) (P14616 747-1297 limits assumed): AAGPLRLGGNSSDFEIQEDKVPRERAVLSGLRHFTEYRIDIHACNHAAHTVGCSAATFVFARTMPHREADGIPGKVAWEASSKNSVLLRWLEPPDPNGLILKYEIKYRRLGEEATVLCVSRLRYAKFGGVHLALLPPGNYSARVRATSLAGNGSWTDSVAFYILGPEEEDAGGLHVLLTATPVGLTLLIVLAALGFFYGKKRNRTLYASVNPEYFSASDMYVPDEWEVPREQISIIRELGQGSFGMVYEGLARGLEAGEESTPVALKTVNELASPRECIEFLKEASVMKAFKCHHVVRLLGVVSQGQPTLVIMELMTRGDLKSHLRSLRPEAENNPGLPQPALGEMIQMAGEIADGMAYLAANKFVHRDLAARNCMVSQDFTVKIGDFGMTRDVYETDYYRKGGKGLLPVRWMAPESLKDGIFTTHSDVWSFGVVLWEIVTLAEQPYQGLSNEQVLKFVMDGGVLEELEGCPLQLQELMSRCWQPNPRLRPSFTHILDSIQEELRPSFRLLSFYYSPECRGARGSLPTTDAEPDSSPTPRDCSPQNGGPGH

For `COCCN[C@H]1CC[C@H](Nc2cc(-c3csc(NCC4(C#N)CCOCC4)n3)c(Cl)cn2)CC1`, the IC50 in [1] worked out at 1340 nM. Further, the Activity in data set [2] worked out at 100%; in data set [3] it was 99%; in data set [4] it was 98%; in [5], 92%; in data set [6] it was 89%; in data set [7] it was 92%. Moreover, the Activity in data set [10] is 100%; in data set [11], 95%; in data set [12], 79%; in data set [13], 96%; in [14], 100%; in data set [15], 100%. The Activity in data set [17] is 87%; in data set [18], 95%; in data set [19] it was 90%; in [20] it was “Dose-dependent effect”. In data set [8], this compound came in with a GI50 of 6.6 nM. Besides, the bioavailability in data set [9] was 45%. Further, the AUC(0-t) in data set [16] amounted to 393 ng·h/mL.
